Reference: ChEMBL document CHEMBL3352764, “Rational design of novel CYP2A6 inhibitors” (Bioorg Med Chem, 2014)

Tests used:
Cytochrome P450 2A6 [1] = biological target: T1, Cytochrome P450 2A6 (Homo sapiens, UniProt P11509); assay: Inhibition of human CYP2A6 in baculovirus-infected insect cell system using […] as substrate incubated for 30 mins prior to substrate addition measured after 10 mins by fluorescence assay; details: for inhibition (INH): human, 10 min
T1 sequence (P11509 whole entry): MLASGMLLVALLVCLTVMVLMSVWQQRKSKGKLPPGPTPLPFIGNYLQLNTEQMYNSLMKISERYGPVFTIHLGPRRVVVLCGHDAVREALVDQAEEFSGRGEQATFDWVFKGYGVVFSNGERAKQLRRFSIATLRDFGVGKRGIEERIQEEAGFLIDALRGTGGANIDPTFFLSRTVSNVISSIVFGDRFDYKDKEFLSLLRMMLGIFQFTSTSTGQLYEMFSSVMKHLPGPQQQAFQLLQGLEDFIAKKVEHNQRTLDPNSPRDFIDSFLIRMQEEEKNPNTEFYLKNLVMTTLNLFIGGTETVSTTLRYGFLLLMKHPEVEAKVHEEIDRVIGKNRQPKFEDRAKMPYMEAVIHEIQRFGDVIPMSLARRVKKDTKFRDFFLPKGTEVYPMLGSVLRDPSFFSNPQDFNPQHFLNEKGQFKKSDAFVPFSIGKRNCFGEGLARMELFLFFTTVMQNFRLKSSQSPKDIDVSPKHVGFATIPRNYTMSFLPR

Cytochrome P450 2A6 [2] = biological target: T1, Cytochrome P450 2A6; assay: Inhibition of human CYP2A6 in baculovirus-infected insect cell system using […] as substrate preincubated for 10 mins by fluorescence assay
Summary of the method: (§1)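 Coumarin 7-hydroxylation by baculovirus/insect-cell human CYP2A6. Reaction started with NADPH (final 0.33 mM) and preincubated 10 min at 37 °C. Stopped with 10% TCA, then 1.6 M glycine-NaOH added; 7-hydroxycoumarin fluorescence read at ex 355/em 450 nm. Blanks subtracted; activity as % of control; IC50 by nonlinear fitting.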

Cytochrome P450 2A6 [3] = biological target: T1, Cytochrome P450 2A6; assay: Irreversible inhibition of human CYP2A6 in baculovirus-infected insect cell system assessed as nicotine metabolism after 15 mins
Summary of the method: (§2)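 Nicotine oxidation by expressed CYP2A6 (with P450 reductase and cytochrome b5): 10 pmol CYP and 10 pmol b5/ml, 1 mM NADPH, 50 µl cytosol, 50 mM Tris–HCl pH 7.4, 37 °C, 15 min. Stopped with 4% v/v Na2CO3; 5-methylcotinine internal standard; nicotine and metabolites quantified by HPLC. Drug concentrations expressed as free base.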

CYP2A6 = biological target: T2, CYP2A6 (Homo sapiens, UniProt P11509); assay: (§3) Irreversible inhibition of human CYP2A6 in baculovirus-infected insect cell system using […] as substrate incubated for 10 mins by fluorescence assay; details: human, probe coumarin (printed: coumarin 7)
T2 sequence (P11509 whole entry): T1 sequence (P11509 whole entry)
Summary of the method: (§4)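 Inactivation: five inhibitor concentrations plus vehicle preincubated various times (including 0 min) with 5–20 pmol CYP2A6 and NADPH. Then diluted 10–40 fold into 50 mM Tris–HCl pH 7.4, 5 mM MgCl2, 10 µM coumarin, 0.3 mM NADPH, 10 min at 37 °C. Kobs from ln activity vs time; Kinact and Ki from double-reciprocal regression.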

Cytochrome P450 2A6 [4] = biological target: T1, Cytochrome P450 2A6; assay: as §3; summary of the method: as §4
Cytochrome P450 2A6 [5] = biological target: T1, Cytochrome P450 2A6; assay: Competitive inhibition of human CYP2A6 in baculovirus-infected insect cell system assessed as nicotine metabolism after 15 mins; summary of the method: as §2
Cytochrome P450 2A6 [6] = biological target: T1, Cytochrome P450 2A6; assay: Inhibition of human CYP2A6 in baculovirus-infected insect cell system using […] as substrate in presence of mouse liver cytosolic fraction by fluorescence assay
Cytochrome P450 2A6 [7] = biological target: T1, Cytochrome P450 2A6; assay: Reversible inhibition of human CYP2A6 in baculovirus-infected insect cell system using […] as substrate preincubated for 10 mins by fluorescence assay; summary of the method: as §1
Cytochrome P450 2A6 [8] = biological target: T1, Cytochrome P450 2A6; assay: Mixed-type inhibition of human CYP2A6 in baculovirus-infected insect cell system assessed as nicotine metabolism after 15 mins; summary of the method: as §2

SMILES	inhibition (INH) (Cytochrome P450 2A6 [1])	IC50 (Cytochrome P450 2A6 [2])	further results
CCc1ccc(C#N)cc1		7400 nM	
Cc1ccc(C#N)cc1		8100 nM	
O=Cc1ccc2occc2c1		400 nM	Ki (Cytochrome P450 2A6 [5]): 5500 nM; IC50 (Cytochrome P450 2A6 [1]): 50 nM; kinact at 10 min (CYP2A6): 0.00133 s⁻¹; Ki (Cytochrome P450 2A6 [4]; read-out: Ki): 2400 nM; inhibition (INH) (Cytochrome P450 2A6 [6]): Not Active; Ki (Cytochrome P450 2A6 [2]): 70 nM
Brc1cc2ccccc2o1		140000 nM	
Brc1ccc2[nH]ccc2c1	Active	7400 nM	
O=Cc1cccc2ccsc12	Active	11000 nM	
Cc1cc2cc(N)ccc2[nH]1	Active	34000 nM	
CNCc1cc2ccccc2s1	Active	500 nM	
O=Cc1c[nH]c2ccccc12 [3-FORMYLINDOLE]	Active	79000 nM	Ki (Cytochrome P450 2A6 [2]): 11000 nM
O=Cc1ccc2[nH]ccc2c1	Active	400 nM	Ki (Cytochrome P450 2A6 [5]): 1800 nM; inhibition (INH) (Cytochrome P450 2A6 [6]): Not Active; Ki (Cytochrome P450 2A6 [2]): 70 nM
O=Cc1cc2cnccc2s1	Active	300 nM	inhibition (INH) (Cytochrome P450 2A6 [7]): Active; Ki (Cytochrome P450 2A6 [5]): 1100 nM; inhibition (INH) (Cytochrome P450 2A6 [6]): Not Active; Ki (Cytochrome P450 2A6 [2]): 70 nM
NCc1csc2ccc(Br)cc12	Active	700 nM	Ki (Cytochrome P450 2A6 [8]): 800 nM; inhibition (INH) (Cytochrome P450 2A6 [7]): Active; Ki (Cytochrome P450 2A6 [2]): 200 nM
CN(C)Cc1cc2cnccc2s1	Active	1400 nM	inhibition (INH) (Cytochrome P450 2A6 [7]): Active; Ki (Cytochrome P450 2A6 [5]): 500 nM; Ki (Cytochrome P450 2A6 [2]): 600 nM
OCc1csc2ccccc12	Active	37000 nM	
Cc1ccc2sc(C=O)cc2c1	Active	3400 nM	
O=Cc1cc2ccccc2s1		3200 nM	IC50 (Cytochrome P450 2A6 [1]): 800 nM; Ki (Cytochrome P450 2A6 [4]; read-out: Ki(app)): 130 nM
NCc1cc2cc(Br)ccc2o1		< 100000 nM	
N#Cc1csc2ccc(Cl)cc12	Active	41000 nM	
Cc1csc2ccc(Cl)cc12	Active	88000 nM	
NCc1cc2ccccc2s1	Active		Ki (Cytochrome P450 2A6 [2]): 10 nM

More lines, main results first:

inhibition (INH) (Cytochrome P450 2A6 [1])	IC50 (Cytochrome P450 2A6 [2])	SMILES	further results
Active	1500 nM	CNCc1cc2cnccc2s1	
Active	1000 nM	NCc1cc2cnccc2s1	
	17000 nM	O=Cc1cc2ccccc2o1	
	1600 nM	N#Cc1ccc2occc2c1	Ki (Cytochrome P450 2A6 [3]): 200 nM; IC50 (Cytochrome P450 2A6 [1]): 600 nM; kinact at 10 min (CYP2A6): 0.00133 s⁻¹; Ki (Cytochrome P450 2A6 [4]; read-out: Ki): 2400 nM; Ki (Cytochrome P450 2A6 [2]): 100 nM
	5000 nM	O=Cc1csc2ccc(Br)cc12	IC50 (Cytochrome P450 2A6 [1]): 500 nM; Ki (Cytochrome P450 2A6 [4]; read-out: Ki(app)): 1500 nM
	< 100000 nM	O=CCc1coc2ccccc12	
	270000 nM	O=C(Cl)c1csc2ccccc12	
Active	1500 nM	O=Cc1ccc2cc[nH]c2c1	
Active	18000 nM	OCc1cc2ccccc2s1	
Active	57000 nM	O=Cc1c[nH]c2cc(Br)ccc12	Ki (Cytochrome P450 2A6 [2]): 3300 nM
Active	900 nM	O=Cc1ccc2sccc2c1	
Active	51000 nM	N#CCc1csc2ccc(Cl)cc12	
Active	6600 nM	NC(=S)c1csc2ccncc12	
Active	8400 nM	Cn1ccc2ccc(C=O)cc21	
Active	5200 nM	NCc1cc2ccncc2s1	
Active	400 nM	NCc1csc2ccc(Cl)cc12	Ki (Cytochrome P450 2A6 [8]): 6000 nM; Ki (Cytochrome P450 2A6 [2]): 90 nM
	8000 nM	O=Cc1cc2cccnc2s1	IC50 (Cytochrome P450 2A6 [1]): 400 nM; kinact at 10 min (CYP2A6): 0.00133 s⁻¹; Ki (Cytochrome P450 2A6 [4]; read-out: Ki): 2400 nM
	< 100000 nM	OCc1cc2cc(Br)ccc2o1	
Active	680 nM	Cn1ccc2cc(C=O)ccc21	
Active	12000 nM	O=Cc1c[nH]c2cccc(Br)c12	Ki (Cytochrome P450 2A6 [2]): 8600 nM
	72000 nM	O=Cc1cc2cc(Br)ccc2o1	
Active	400 nM	O=Cc1cc2ccncc2s1	Ki (Cytochrome P450 2A6 [5]): 4200 nM; inhibition (INH) (Cytochrome P450 2A6 [6]): Not Active; Ki (Cytochrome P450 2A6 [2]): 60 nM
Active	2200 nM	CNCc1cc2cccnc2s1	Ki (Cytochrome P450 2A6 [2]): 800 nM
	11000 nM	O=Cc1cc2ccccc2[nH]1	IC50 (Cytochrome P450 2A6 [1]): 1800 nM; kinact at 10 min (CYP2A6): 0.00133 s⁻¹; Ki (Cytochrome P450 2A6 [4]; read-out: Ki): 2400 nM
	52000 nM	N#Cc1cc2ccccc2o1	
